In ChEMBL document CHEMBL1149338, “Synthesis and in vitro evaluation of salvinorin A analogues: effect of configuration at C(2) and substitution at C(18)” (Bioorg Med Chem Lett, 2006):

Tests used:
[1] = biological target: T1, Kappa-type opioid receptor (Homo sapiens, UniProt P41145); assay: Inhibition of [3H]diprenorphine binding to human KOR expressed in CHO cells; assay type: cell-based
Outline: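 Affinity: membranes from CHO cells stably transfected with human κ-opioid receptor; competitive inhibition of [3H]diprenorphine binding; Ki values; mean of at least three independent experiments, each in duplicate.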

[2] = biological target: T1, Kappa-type opioid receptor; assay: Enhancement of [35S]GTP-gamma-S binding to human KOR expressed in CHO cells relative to U50,488H; assay type: functional, cell-based
[3] = biological target: T1, Kappa-type opioid receptor; assay: Enhancement of [35S]GTP-gamma-S binding to human KOR expressed in CHO cells; assay type: functional, cell-based
[4] = biological target: T1, Kappa-type opioid receptor; assay: Enhancement of [35S]GTP-gamma-S binding to human KOR expressed in CHO cells relative to U50,488H at 10 uM; assay type: functional, cell-based

T1 sequence (P41145 whole entry): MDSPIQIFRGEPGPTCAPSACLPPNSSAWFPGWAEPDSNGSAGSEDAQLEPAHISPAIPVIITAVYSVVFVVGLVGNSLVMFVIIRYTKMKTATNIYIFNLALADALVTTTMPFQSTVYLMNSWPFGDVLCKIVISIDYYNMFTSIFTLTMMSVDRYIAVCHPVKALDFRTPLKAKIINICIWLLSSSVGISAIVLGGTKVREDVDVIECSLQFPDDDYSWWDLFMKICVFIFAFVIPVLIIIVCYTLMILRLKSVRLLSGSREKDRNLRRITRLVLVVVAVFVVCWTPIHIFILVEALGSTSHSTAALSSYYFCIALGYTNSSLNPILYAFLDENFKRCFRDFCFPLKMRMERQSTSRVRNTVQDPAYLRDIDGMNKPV

| Compound | Ki [1] [nM] | Efficacy [2] [%] | EC50 [3] [nM] | Efficacy [4] [%] |
| --- | --- | --- | --- | --- |
| CC(=O)O[C@H]1C[C@@H](C(=O)N(C)C)[C@]2(C)CC[C@H]3C(=O)O[C@H](c4ccoc4)C[C@]3(C)[C@H]2C1=O | > 10000 |  |  |  |
| COC(=O)[C@@H]1C[C@H](OC(C)=O)C(=O)[C@@H]2[C@@]3(C)C[C@@H](c4ccoc4)OC(=O)[C@H]3CC[C@]21C |  | 88 |  |  |
| CCN[C@H]1C[C@@H](C(=O)OC)[C@]2(C)CC[C@H]3C(=O)O[C@H](c4ccoc4)C[C@]3(C)[C@H]2C1=O | 65.2 |  | 72.8 |  |
| CCNC[C@@H]1C[C@H](OC(C)=O)C(=O)[C@@H]2C3(C)C[C@@H](c4ccoc4)OC[C@@H]3C(=O)C[C@@]12C (stereo partly drawn) | > 10000 |  |  |  |
| CN[C@H]1C[C@@H](C(=O)OC)[C@]2(C)CC[C@H]3C(=O)O[C@H](c4ccoc4)C[C@]3(C)[C@H]2C1=O | 328 | 82 | 825 |  |
| COC(=O)[C@@H]1C[C@@H](OC)C(=O)[C@H]2[C@@]1(C)CC[C@H]1C(=O)O[C@H](c3ccoc3)C[C@]21C | > 10000 |  |  |  |
| CNC[C@@H]1C[C@H](OC(C)=O)C(=O)[C@@H]2C3(C)C[C@@H](c4ccoc4)OC[C@@H]3C(=O)C[C@@]12C (stereo partly drawn) | > 10000 |  |  |  |
| CCNC[C@@H]1C[C@H](OC(C)=O)C(=O)[C@@H]2C3(C)C[C@@H](c4ccoc4)OC[C@H]3C(=O)C[C@@]12C (stereo partly drawn) | > 10000 |  |  |  |
| COC(=O)[C@@H]1C[C@@H](N)C(=O)[C@H]2[C@@]1(C)CC[C@H]1C(=O)O[C@H](c3ccoc3)C[C@]21C | 223 | 84 | 1370 |  |
| CCC(=O)N(CC)[C@@H]1C[C@@H](C(=O)OC)[C@]2(C)CC[C@H]3C(=O)O[C@H](c4ccoc4)C[C@]3(C)[C@H]2C1=O | 376 | 96 | 857 |  |
| COC(=O)[C@@H]1C[C@@H](NC(C)C)C(=O)[C@H]2[C@@]1(C)CC[C@H]1C(=O)O[C@H](c3ccoc3)C[C@]21C | 2.3 |  | 7.2 |  |
| CC(=O)O[C@H]1C[C@@H](CO)[C@]2(C)CC(=O)[C@@H]3CO[C@H](c4ccoc4)CC3(C)[C@H]2C1=O (stereo partly drawn) | > 10000 |  |  |  |
| COC(=O)[C@@H]1C[C@H](N(C)C)C(=O)[C@H]2[C@@]1(C)CC[C@H]1C(=O)O[C@H](c3ccoc3)C[C@]21C | 168 | 110 | 240 |  |
| CCC(=O)O[C@@H]1C[C@@H](C(=O)OC)[C@]2(C)CC[C@H]3C(=O)O[C@H](c4ccoc4)C[C@]3(C)[C@H]2C1=O | 641 |  |  |  |
| CC(=O)O[C@H]1C[C@@H](C(=O)N(C)C)[C@]2(C)CC[C@@H]3C(=O)O[C@H](c4ccoc4)C[C@]3(C)[C@H]2C1=O | > 10000 |  |  |  |
| CC(=O)O[C@H]1C[C@@H](CN(C)C)[C@]2(C)CC(=O)[C@H]3CO[C@H](c4ccoc4)CC3(C)[C@H]2C1=O (stereo partly drawn) | > 10000 |  |  |  |
| COC(=O)[C@@H]1C[C@H](N(C)C(C)=O)C(=O)[C@H]2[C@@]1(C)CC[C@H]1C(=O)O[C@H](c3ccoc3)C[C@]21C | 3.2 | 103 | 2.4 |  |
| COC(=O)[C@@H]1C[C@H](NC(C)C)C(=O)[C@H]2[C@@]1(C)CC[C@H]1C(=O)O[C@H](c3ccoc3)C[C@]21C | 17.6 |  | 18.9 |  |
| CCO[C@@H]1C[C@@H](C(=O)OC)[C@]2(C)CC[C@H]3C(=O)O[C@H](c4ccoc4)C[C@]3(C)[C@H]2C1=O | > 10000 |  |  |  |

| Compound | Ki [1] [nM] | Efficacy [2] [%] | EC50 [3] [nM] | Efficacy [4] [%] |
| --- | --- | --- | --- | --- |
| CCC(=O)N(C)[C@H]1C[C@@H](C(=O)OC)[C@]2(C)CC[C@H]3C(=O)O[C@H](c4ccoc4)C[C@]3(C)[C@H]2C1=O | 1.6 |  | 0.75 |  |
| CCNC(=O)[C@@H]1C[C@H](OC(C)=O)C(=O)[C@H]2[C@@]1(C)CC[C@H]1C(=O)O[C@H](c3ccoc3)C[C@]21C | > 10000 |  |  |  |
| COC(=O)[C@@H]1C[C@@H](NC(C)=O)C(=O)[C@H]2[C@@]1(C)CC[C@H]1C(=O)O[C@H](c3ccoc3)C[C@]21C | 332 |  | 339 |  |
| CNC[C@@H]1C[C@H](OC(C)=O)C(=O)[C@@H]2C3(C)C[C@@H](c4ccoc4)OC[C@H]3C(=O)C[C@@]12C (stereo partly drawn) | > 10000 |  |  |  |
| CCC(=O)N[C@H]1C[C@@H](C(=O)OC)[C@]2(C)CC[C@H]3C(=O)O[C@H](c4ccoc4)C[C@]3(C)[C@H]2C1=O | 374 | 109 | 444 |  |
| CCC(=O)N[C@@H]1C[C@@H](C(=O)OC)[C@]2(C)CC[C@H]3C(=O)O[C@H](c4ccoc4)C[C@]3(C)[C@H]2C1=O | 117 | 102 | 718 |  |
| CCNC(=O)[C@@H]1C[C@H](OC(C)=O)C(=O)[C@@H]2[C@@]3(C)C[C@@H](c4ccoc4)OC(=O)[C@H]3CC[C@]21C | > 10000 |  |  |  |
| COC(=O)[C@@H]1C[C@H](NC(C)=O)C(=O)[C@H]2[C@@]1(C)CC[C@H]1C(=O)O[C@H](c3ccoc3)C[C@]21C | 149 |  | 188 |  |
| CC(=O)O[C@H]1C[C@@H](CO)[C@]2(C)CC(=O)[C@H]3CO[C@H](c4ccoc4)CC3(C)[C@H]2C1=O (stereo partly drawn) | 1000 |  |  | 68 |
| CCCC(=O)O[C@@H]1C[C@@H](C(=O)OC)[C@]2(C)CC[C@H]3C(=O)O[C@H](c4ccoc4)C[C@]3(C)[C@H]2C1=O | 665 |  |  |  |
| CCN(C(C)=O)[C@@H]1C[C@@H](C(=O)OC)[C@]2(C)CC[C@H]3C(=O)O[C@H](c4ccoc4)C[C@]3(C)[C@H]2C1=O | 240 | 95 | 641 |  |
| COC[C@@H]1C[C@H](OC(C)=O)C(=O)[C@@H]2C3(C)C[C@@H](c4ccoc4)OC[C@H]3C(=O)C[C@@]12C (stereo partly drawn) | 769 |  |  | 70 |
| CC(=O)O[C@H]1C[C@@H](CN(C)C)[C@]2(C)CC(=O)[C@@H]3CO[C@H](c4ccoc4)CC3(C)[C@H]2C1=O (stereo partly drawn) | > 10000 |  |  |  |
| COC(=O)[C@@H]1C[C@@H](N(C)C(C)=O)C(=O)[C@H]2[C@@]1(C)CC[C@H]1C(=O)O[C@H](c3ccoc3)C[C@]21C |  | 106 |  |  |
| CNC(=O)[C@@H]1C[C@H](OC(C)=O)C(=O)[C@H]2[C@@]1(C)CC[C@H]1C(=O)O[C@H](c3ccoc3)C[C@]21C | 1390 |  |  | 71 |
| CCC(=O)N(CC)[C@H]1C[C@@H](C(=O)OC)[C@]2(C)CC[C@H]3C(=O)O[C@H](c4ccoc4)C[C@]3(C)[C@H]2C1=O | 38.1 | 100 | 37.2 |  |
| CCN(C(C)=O)[C@H]1C[C@@H](C(=O)OC)[C@]2(C)CC[C@H]3C(=O)O[C@H](c4ccoc4)C[C@]3(C)[C@H]2C1=O | 27.6 | 104 | 25.2 |  |
| CCC(=O)N(C)[C@@H]1C[C@@H](C(=O)OC)[C@]2(C)CC[C@H]3C(=O)O[C@H](c4ccoc4)C[C@]3(C)[C@H]2C1=O | 6.9 |  | 12.6 |  |
| CNC(=O)[C@@H]1C[C@H](OC(C)=O)C(=O)[C@@H]2[C@@]3(C)C[C@@H](c4ccoc4)OC(=O)[C@H]3CC[C@]21C | > 1000 |  |  |  |
